# Reference: publication PMC8598261 (European Journal of Medicinal Chemistry, 2021)
# Experiments:
# caspase-1 = molecular target: T1, caspase-1 (Homo sapiens, UniProt P29466); assay: Caspase-1 inhibition assay, cleavage of fluorogenic substrate YVAD-AFC; assay type: biochemical; conditions: for remaining activity at 100 µM: read-out: Enzyme activity (% at 100 μM)
# T1 sequence (P29466 120-297 limits assumed): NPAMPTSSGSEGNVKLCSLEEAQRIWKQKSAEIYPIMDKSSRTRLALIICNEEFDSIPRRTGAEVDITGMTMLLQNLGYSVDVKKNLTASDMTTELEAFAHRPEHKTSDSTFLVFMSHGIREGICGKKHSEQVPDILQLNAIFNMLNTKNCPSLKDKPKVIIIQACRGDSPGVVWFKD
# T1 sequence (P29466 317-404 limits assumed): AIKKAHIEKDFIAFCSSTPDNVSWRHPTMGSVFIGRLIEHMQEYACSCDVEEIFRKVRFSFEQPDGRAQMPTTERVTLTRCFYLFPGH
# Procedure, shortened: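 Fluorogenic caspase-1 assay: cleavage of YVAD-AFC releases free AFC, followed as a time course of fluorescence increase (Ex/Em 400/505 nm) and compared with an untreated control. Test compounds were run as 10-dose, 3-fold serial dilutions starting at 100 μM or 10 μM to give IC50. Residual activity at 100 μM is reported as % enzyme activity.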
# U937 cells = assay: U937 cell growth inhibition / cell viability by MTT assay; assay type: cell-based, human; conditions: lowest concentrations (range 1 nM to 100 μM), 48 h
# Procedure, shortened: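 Human U937 cells were grown in RPMI 1640 with 10% FBS, penicillin and streptomycin at 37 °C in 5% CO2. They were seeded at 10000 cells/well and exposed to test compound at 1 nM–100 μM for 48 h, with matched DMSO-only controls. MTT (0.1 mg/well) was added for 4 h at 37 °C, then cells were lysed and A595 read. Viability is % of control (100%), mean of three independent experiments.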
Structure (SMILES),remaining activity at 100 µM (caspase-1),IC50 (caspase-1),cytotoxic effect (U937 cells)
"O=C(O)CC(O)CNC(c1ccccc1)c1nnnn1CCCC(=O)NCc1ccccc1 (centres unmarked) [5be, Sodium 4-(((1-(4-(benzylamino)-4-oxobutyl)-1H-tetrazol-5-yl)(phenyl)methyl)amino)-3-hydroxybutanoate]",> 96.7%,–,–
"O=C(O)C[C@@H](O)CNC(c1ccccc1)c1nnnn1CCCC(=O)N1CCc2ccccc2C1 (mixture of isomers) [(3R)5 ag, Sodium (3R)-4-(((1-(4-(3,4-dihydroisoquinolin-2(1H)-yl)-4-oxobutyl)-1H-tetrazol-5-yl)(phenyl)methyl)amino)-3-hydroxybutanoate]",40.5%,53.5 µM,–
"CC(C)C(NCC(O)CC(=O)O)c1nnnn1CCCC(=O)NCc1ccccc1 (centres unmarked) [5bb, Sodium 4-((1-(1-(4-(benzylamino)-4-oxobutyl)-1H-tetrazol-5-yl)-2-methylpropyl)amino)-3-hydroxybutanoate]",> 96.7%,–,–
"CC(C)(C)CC(NCC(O)CC(=O)[O-])c1nnnn1CCCC(=O)N1CCc2ccccc2C1.[Na+] (centres unmarked) [5ae, Sodium-4-((1-(1-(4-(3,4-dihydroisoquinolin-2(1H)-yl)-4-oxobutyl)-1H-tetrazol-5-yl)-3,3-dimethylbutyl)amino)-3-hydroxybutanoate]",–,–,low or is not significant
"CC(NCC(O)CC(=O)O)c1nnnn1CCCC(=O)NCc1ccccc1 (centres unmarked) [5ba, Sodium 4-((1-(1-(4-(benzylamino)-4-oxobutyl)-1H-tetrazol-5-yl)ethyl)amino)-3-hydroxybutanoate]",> 96.7%,–,–
"O=C(O)C[C@@H](O)CNC(c1cccs1)c1nnnn1CCCC(=O)N1CCc2ccccc2C1 (mixture of isomers) [(3R)5ah, Sodium (3R)-4-(((1-(4-(3,4-dihydroisoquinolin-2(1H)-yl)-4-oxobutyl)-1H-tetrazol-5-yl)(thiophen-2-yl)methyl)amino)-3-hydroxybutanoate]",29%,32.6 µM,–
"O=C(O)C[C@H](O)CNC(c1ccccc1)c1nnnn1CCCC(=O)N1CCc2ccccc2C1 (mixture of isomers) [(3S)5 ag, Sodium (3S)-4-(((1-(4-(3,4-dihydroisoquinolin-2(1H)-yl)-4-oxobutyl)-1H-tetrazol-5-yl)(phenyl)methyl)amino)-3-hydroxybutanoate]",48.6%,68 µM,–
"O=C(O)C[C@H](O)CNC(c1cccs1)c1nnnn1CCCC(=O)N1CCc2ccccc2C1 (mixture of isomers) [(3S)5ah, Sodium (3S)-4-(((1-(4-(3,4-dihydroisoquinolin-2(1H)-yl)-4-oxobutyl)-1H-tetrazol-5-yl)(thiophen-2-yl)methyl)amino)-3-hydroxybutanoate]",37.2%,51.4 µM,–
"COc1cc2c(cc1OC)CN(C(=O)CCCn1nnnc1C(NCC(O)CC(=O)O)C(C)C)CC2 (centres unmarked) [5ca, Sodium 4-((1-(1-(4-(6,7-dimethoxy-3,4-dihydroisoquinolin-2(1H)-yl)-4-oxobutyl)-1H-tetrazol-5-yl)-2-methylpropyl)amino)-3-hydroxybutanoate]",> 96.7%,–,–
"O=C(O)CC(O)CNC(c1cccs1)c1nnnn1CCCC(=O)NCc1ccccc1 (centres unmarked) [5bf, Sodium 4-(((1-(4-(benzylamino)-4-oxobutyl)-1H-tetrazol-5-yl)(thiophen-2-yl)methyl)amino)-3-hydroxybutanoate]",> 96.7%,–,–
"O=C(O)C[C@@H](O)CNC(c1cccs1)c1nnnn1CCCC(=O)NCc1ccccc1 (mixture of isomers) [(3R)5bf, Sodium (3R)-4-(((1-(4-(benzylamino)-4-oxobutyl)-1H-tetrazol-5-yl)(thiophen-2-yl)methyl)amino)-3-hydroxybutanoate]",49.6%,77.8 µM,–
"COc1cc2c(cc1OC)CN(C(=O)CCCn1nnnc1C(NCC(O)CC(=O)O)c1cccs1)CC2 (centres unmarked) [5ce, Sodium 4-(((1-(4-(6,7-dimethoxy-3,4-dihydroisoquinolin-2(1H)-yl)-4-oxobutyl)-1H-tetrazol-5-yl)(thiophen-2-yl)methyl)amino)-3-hydroxybutanoate]",> 96.7%,–,–
"CC(C)(C)CC(c1nnnn1CCCC(=O)N1CCc2ccccc2C1)N(Cc1ccccc1)C[C@H](O)CC(=O)O (mixture of isomers) [(3R)16ac, Sodium (3R)-4-((1-(1-(4-(3,4-dihydroisoquinolin-2(1H)-yl)-4-oxobutyl)-1H-tetrazol-5-yl)-3,3-dimethylbutyl)(benzyl)amino)-3-hydroxybutanoate]",4.45%,15 µM,–
"CC(C)CC(c1nnnn1CCCC(=O)N1CCc2ccccc2C1)N(Cc1ccccc1)CC(O)CC(=O)[O-].[Na+] (centres unmarked) [16aa, Sodium 4-(benzyl(1-(1-(4-(3,4-dihydroisoquinolin-2(1H)-yl)-4-oxobutyl)-1H-tetrazol-5-yl)-3-methylbutyl)amino)-3-hydroxybutanoate]",–,–,low or is not significant
"CC(NCC(O)CC(=O)O)c1nnnn1CCCC(=O)N1CCc2ccccc2C1 (centres unmarked) [5aa, Sodium 4-((1-(1-(4-(3,4-dihydroisoquinolin-2(1H)-yl)-4-oxobutyl)-1H-tetrazol-5-yl)ethyl)amino)-3-hydrxybutanoate]",> 96.7%,–,–
"CC(C)(C)CC(NC[C@H](O)CC(=O)O)c1nnnn1CCCC(=O)N1CCc2ccccc2C1 (mixture of isomers) [(3R)5ae, Sodium (3R)-4-((1-(1-(4-(3,4-dihydroisoquinolin-2(1H)-yl)-4-oxobutyl)-1H-tetrazol-5-yl)-3,3-dimethylbutyl)amino)-3-hydroxybutanoate]",9.71%,12.2 µM,–
